Data as given in PMC8122083 (ACS infectious diseases, 2021).

Tests used:
H. pylori SS1 = experiment: H. pylori IC50 dose response; type: cell-based; conditions: Helicobacter pylori, SS1, read-out: H. pylori SS1 pIC50 (converted)
Cytotoxicity assay = type: cell-based; conditions: human, FaDu cells
How it was run: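 FaDu cells, maintained per ATCC protocols, were seeded in EMEM with 10% FBS at 3 x 10^5 cells/ml and grown 24 h at 37°C, 5% CO2. Medium was replaced with two-fold serial dilutions of test compound in fresh medium for 72 h, then with FBS-free EMEM plus resazurin (final 0.15 mM) for 3-5 h. Fluorescence read at ex 540/em 590 nm. IC50 fitted from percent inhibition versus growth controls, converted to pIC50, and reported as mean ± S.E.M.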

H. pylori [1] = experiment: H. pylori IC50 of high-throughput screening hits; type: cell-based; conditions: Helicobacter pylori, read-out: H. pylori IC50
H. pylori ATCC 43504 = experiment: H. pylori IC50 dose response; type: cell-based; conditions: Helicobacter pylori, ATCC43504, read-out: H. pylori ATCC 43504 pIC50 (converted)
H. pylori [2] = conditions: cited from earlier work

Compound	IC50 (H. pylori SS1) [nM]	IC50 at 72 h (Cytotoxicity assay) [nM]	IC50 (H. pylori [1]) [nM]	IC50 (H. pylori ATCC 43504) [nM]	H. pylori minimum inhibitory concentration (MIC) (H. pylori [2]) [ng/mL]
OCCCNc1ncnc2sc(-c3ccccc3)cc12 [Compound 1, 3-((6-phenylthieno[2,3-d]pyrimidin-4-yl)amino)propan-1-ol]	1580	126000	1550	1580	
CC[C@H]1OC(=O)[C@H](C)[C@@H](O[C@H]2C[C@@](C)(OC)[C@@H](O)[C@H](C)O2)[C@H](C)[C@@H](O[C@@H]2O[C@H](C)C[C@H](N(C)C)[C@H]2O)[C@](C)(OC)C[C@@H](C)C(=O)[C@H](C)[C@@H](O)[C@]1(C)O [clarithromycin]					8
